ChEMBL document CHEMBL4689842, “EUbOPEN Chemogenomics Library wave 1” (2021)

Test system: HEK-293T
Assay: Multiplex assay against HEK293T;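 for Population Tubulin-Different-Phenotype (%): share of the cells with healthy nuclei that show this phenotype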
Assay type: toxicity, cell-based
Settings: human
Outline: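 Cells stained live at seeding with Hoechst33342, BioTracker Green Microtubule Cytoskeleton Dye, MitoTracker Red and Annexin V Alexa Fluor 680 were imaged on a CQ1 microscope at 37°C and 5% CO2 after compound addition. Their classification by CellPathfinder machine-learning gating ran from Hoechst high-intensity objects versus normal cells, to healthy, pyknosed or fragmented nuclei among normal cells, to mitotic or apoptotic among pyknosed cells. Tubulin, mitochondrial-mass and membrane-permeability phenotypes are per cents of healthy-nucleus cells.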

[1] = 12 h, 1 µM, compound concentration 1 uM, replicate 1
[2] = 12 h, 1 µM, compound concentration 1 uM, replicate 2
[3] = 12 h, 10 µM, compound concentration 10 uM, replicate 1
[4] = 12 h, 10 µM, compound concentration 10 uM, replicate 2
[5] = 24 h, 1 µM, compound concentration 1 uM, replicate 1
[6] = 24 h, 1 µM, compound concentration 1 uM, replicate 2
[7] = 24 h, 10 µM, compound concentration 10 uM, replicate 1
[8] = 24 h, 10 µM, compound concentration 10 uM, replicate 2

CCOC(=O)CCNc1cc(N2CCc3ccccc3CC2)nc(-c2ccccn2)n1
Population Apoptotic (%) [1]: 15% | Population Fragmented Nuclei (%) [1]: 15% | Population Healthy Nuclei (%) [1]: 66% | Population Hoechst High Intensity Objects (%) [1]: 9% | Population Membrane Permeable-Phenotype (%) [1]: 4% | Population Mitochondria Different-Phenotype (%) [1]: 3% | Population Mitotic Cells (%) [1]: 84% | Population Normal (%) [1]: 90% | Population Pyknosed Nuclei (%) [1]: 17% | Population Tubulin-Different-Phenotype (%) [1]: 4% | Total Cell Count [1]: 720 | Population Apoptotic (%) [2]: 8% | Population Fragmented Nuclei (%) [2]: 8% | Population Healthy Nuclei (%) [2]: 86% | Population Hoechst High Intensity Objects (%) [2]: 1% | Population Membrane Permeable-Phenotype (%) [2]: 1% | Population Mitochondria Different-Phenotype (%) [2]: 8% | Population Mitotic Cells (%) [2]: 91% | Population Normal (%) [2]: 98% | Population Pyknosed Nuclei (%) [2]: 4% | Population Tubulin-Different-Phenotype (%) [2]: 5% | Total Cell Count [2]: 1753 | Population Apoptotic (%) [3]: 22% | Population Fragmented Nuclei (%) [3]: 13% | Population Healthy Nuclei (%) [3]: 54% | Population Hoechst High Intensity Objects (%) [3]: 16% | Population Membrane Permeable-Phenotype (%) [3]: 4% | Population Mitochondria Different-Phenotype (%) [3]: 27% | Population Mitotic Cells (%) [3]: 77% | Population Normal (%) [3]: 83% | Population Pyknosed Nuclei (%) [3]: 32% | Population Tubulin-Different-Phenotype (%) [3]: 31% | Total Cell Count [3]: 622 | Population Apoptotic (%) [4]: 26% | Population Fragmented Nuclei (%) [4]: 3% | Population Healthy Nuclei (%) [4]: 87% | Population Hoechst High Intensity Objects (%) [4]: 4% | Population Membrane Permeable-Phenotype (%) [4]: 2% | Population Mitochondria Different-Phenotype (%) [4]: 43% | Population Mitotic Cells (%) [4]: 73% | Population Normal (%) [4]: 95% | Population Pyknosed Nuclei (%) [4]: 8% | Population Tubulin-Different-Phenotype (%) [4]: 56% | Total Cell Count [4]: 1158 | Population Apoptotic (%) [5]: 20% | Population Fragmented Nuclei (%) [5]: 12% | Population Healthy Nuclei (%) [5]: 79% | Population Hoechst High Intensity Objects (%) [5]: 4% | Population Mitochondria Different-Phenotype (%) [5]: 2% | Population Mitotic Cells (%) [5]: 79% | Population Normal (%) [5]: 95% | Population Pyknosed Nuclei (%) [5]: 8% | Population Tubulin-Different-Phenotype (%) [5]: 7% | Total Cell Count [5]: 821 | Population Apoptotic (%) [6]: 1% | Population Fragmented Nuclei (%) [6]: 23% | Population Healthy Nuclei (%) [6]: 73% | Population Hoechst High Intensity Objects (%) [6]: 2% | Population Membrane Permeable-Phenotype (%) [6]: 5% | Population Mitochondria Different-Phenotype (%) [6]: 1% | Population Mitotic Cells (%) [6]: 98% | Population Normal (%) [6]: 97% | Population Pyknosed Nuclei (%) [6]: 2% | Population Tubulin-Different-Phenotype (%) [6]: 6% | Total Cell Count [6]: 2917 | Population Apoptotic (%) [7]: 40% | Population Fragmented Nuclei (%) [7]: 14% | Population Healthy Nuclei (%) [7]: 46% | Population Hoechst High Intensity Objects (%) [7]: 18% | Population Membrane Permeable-Phenotype (%) [7]: 4% | Population Mitochondria Different-Phenotype (%) [7]: 54% | Population Mitotic Cells (%) [7]: 59% | Population Normal (%) [7]: 81% | Population Pyknosed Nuclei (%) [7]: 38% | Population Tubulin-Different-Phenotype (%) [7]: 47% | Total Cell Count [7]: 535 | Population Apoptotic (%) [8]: 29% | Population Fragmented Nuclei (%) [8]: 4% | Population Healthy Nuclei (%) [8]: 83% | Population Hoechst High Intensity Objects (%) [8]: 8% | Population Membrane Permeable-Phenotype (%) [8]: 2% | Population Mitochondria Different-Phenotype (%) [8]: 50% | Population Mitotic Cells (%) [8]: 70% | Population Normal (%) [8]: 91% | Population Pyknosed Nuclei (%) [8]: 12% | Population Tubulin-Different-Phenotype (%) [8]: 65% | Total Cell Count [8]: 1034
